Measured values published in ChEMBL document CHEMBL3992564, “Design and synthesis of novel, potent and selective hypoxanthine analogs as adenosine A1 receptor antagonists and their biological evaluation” (Bioorg Med Chem, 2017).
pIC50: −log10 of the molar value. Active and inactive are the calls of the source. The rule behind the calls is not given here.

Experiments:
[1] = Drug metabolism assessed as hydroxylation at C-8 cyclopentyl by metabolic soft spot analysis; format: physicochemical
[2] = Drug metabolism assessed as hydroxylation at N-1 propyl by metabolic soft spot analysis; format: physicochemical
[3] = molecular target: T1, Adenosine receptor A2b (Homo sapiens) (UniProt P29275); experiment: Displacement of [3H]MRS-1754 from human adenosine A2B receptor expressed in HEK293 cell membranes at 30 uM after 90 mins relative to control
T1 sequence (whole entry): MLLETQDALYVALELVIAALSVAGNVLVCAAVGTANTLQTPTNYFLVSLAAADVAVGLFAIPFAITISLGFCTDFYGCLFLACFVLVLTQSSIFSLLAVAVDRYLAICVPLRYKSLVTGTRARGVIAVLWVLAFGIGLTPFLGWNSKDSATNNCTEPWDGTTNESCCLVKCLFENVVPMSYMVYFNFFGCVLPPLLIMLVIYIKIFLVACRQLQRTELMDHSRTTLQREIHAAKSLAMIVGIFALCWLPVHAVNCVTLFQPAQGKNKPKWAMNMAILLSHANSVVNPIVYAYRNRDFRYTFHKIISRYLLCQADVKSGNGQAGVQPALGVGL
Outline: (§1)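 Membranes from HEK-293 cells stably transfected with human receptor, pre-treated with adenosine deaminase. Radioligands: 1 nM [3H]DPCPX (A1), 1 nM [3H]ZM241385 (A2A), 1.6 nM [3H]MRS-1754 (A2B), 2 nM [3H]HEMADO (A3). Buffers: Tris pH 7.4 (A1, A2A, A3) or pH 6.5 (A2B), with ADA. Incubated 90 min at room temperature, then filtered. Nonspecific binding defined with 100 µM NECA. Ki from 8 concentrations run in triplicate.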

[4] = test system: Rattus norvegicus; experiment: Natriuretic activity in Wistar rat at 3 to 30 mg/kg, po via gavage measured after 4 hrs; format: functional, organism-based
Outline: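 Male Wistar rats (250-300 g, n = 6) dosed orally at 5 mL/kg. Vehicles: DMAC 5%/NaOH/saline, or NMP 10%/PEG-400 20%/saline pH 12.0. Rats were then kept singly in metabolic cages without food or water for 4 h. Urine volume, Na+ and K+ were measured with a biochemistry analyser.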

[5] = molecular target: T2, Adenosine receptor A3 (Homo sapiens, UniProt P0DMS8); experiment: Displacement of [3H]HEMADO from human adenosine A3 receptor expressed in HEK293 cell membranes after 90 mins; outline: as §1
T2 sequence (P0DMS8 whole entry): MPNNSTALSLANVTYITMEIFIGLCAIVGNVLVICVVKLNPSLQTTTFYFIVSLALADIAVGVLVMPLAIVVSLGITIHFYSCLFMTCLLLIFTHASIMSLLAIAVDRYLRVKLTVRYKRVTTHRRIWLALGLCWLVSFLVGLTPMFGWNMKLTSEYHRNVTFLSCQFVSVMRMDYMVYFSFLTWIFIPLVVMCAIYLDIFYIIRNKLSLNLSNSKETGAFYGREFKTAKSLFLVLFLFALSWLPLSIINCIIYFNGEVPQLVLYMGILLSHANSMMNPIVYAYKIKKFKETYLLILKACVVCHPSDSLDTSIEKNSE

[6] = Ratio of drug level in Wistar rat brain to plasma at 5 mg/kg, po via gavage measured at 2 hrs post dose by LC-Ms/MS analysis; format: ADME, organism-based; settings: read-out: BPR
Outline: (§2)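 Male Wistar rats, fasted overnight and for 2 h after dosing, given an oral solution at 5 mg/kg (0.5 mg/mL). Vehicle: NMP 10% with Labrasol 30% or PEG-400 20%, in citrate buffer […]. Blood and brain were taken at discrete time points, n = 2 per time point. Brain was homogenized 1:2 in PBS. Samples were precipitated with acetonitrile and run on LC-MS/MS; LLOQ 10 ng/mL.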

[7] = test system: Rattus norvegicus; experiment: Effect on serum Na+ level in Wistar rat at 3 to 30 mg/kg, po via gavage; format: ADME, organism-based; settings: in vivo
[8] = test system: Rattus norvegicus; experiment: Effect on serum K+ level in Wistar rat at 3 to 30 mg/kg, po via gavage; format: ADME, organism-based; settings: in vivo
[9] = Ratio of drug level in Wistar rat brain to plasma at 5 mg/kg, po via gavage measured at 4 hrs post dose by LC-Ms/MS analysis; format: ADME, organism-based; settings: read-out: BPR; outline: as §2

| Compound | Drug metabolism [1] | Drug metabolism [2] | inhibition [3] | Activity [4] | pIC50 [5] | Kp at 2 h [6] | Activity [7] | Activity [8] | Kp at 4 h [9] |
| --- | --- | --- | --- | --- | --- | --- | --- | --- | --- |
| CCCn1c(Oc2cccnc2C)nc2nc(C3CCCC3)[nH]c2c1=O | Metabolite_Detected | Metabolite_Detected | 91% | – | – | – | – | – | – |
| CCCn1c(Oc2ccc(F)c(F)c2)nc2nc(C3CCCC3)[nH]c2c1=O | – | – | – | Active | < 5.00 | 0.05 | Non-Toxic | Non-Toxic | 0.05 |
